# Experimental data from ChEMBL document CHEMBL4622914, “Development of a bioavailable boron-containing PI-103 Bioisostere, PI-103BE” (Bioorg Med Chem Lett, 2020).
# Columns and labels:
# [1] = Half life in ovariectomized nu/nu mouse at 10 mg/kg, ip measured upto 24 hrs by UHPLC-MS analysis; assay type: ADME, organism-based; settings: female, in vivo
# How it was run: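 Female ovariectomized Nu/Nu mice, 4–6 weeks old, received a single 10 mg/kg i.p. dose as an ethanol solution. Blood was drawn from the orbital sinus at 0.5, 1, 3, 8 and 24 h, one sampling per group, into EDTA. Plasma was spun at 4 °C and stored at −80 °C. Parent and metabolites were quantified by C18 UHPLC–TSQ Vantage MS/MS.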
# [2] = system: HeLa; assay: Antiproliferative activity against human HeLa cells assessed as reduction in cell viability incubated for 4 days by coulter counter method; assay type: functional, cell-based; settings: 96 h
# How it was run: (§1)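 Cancer cells were seeded at 50,000 per well in DMEM with 5% FBS. They were exposed to six compound doses for 4 days, with DMSO as vehicle control and a reference inhibitor as positive control. Cells were counted by Coulter counter. Survival ratio is treated cell number over vehicle cell number. IC50 was taken from dose–response curves. Triplicate experiments.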
# [3] = Stability of compound in cell culture medium assessed as compound hydrolysis measured after 24 hrs; assay type: physicochemical
# [4] = Drug concentration in ovariectomized nu/nu mouse plasma at 10 mg/kg, ip measured after 1 hr by UHPLC-MS analysis; assay type: ADME, organism-based; settings: female
# [5] = Stability of compound in cell culture medium assessed as compound hydrolysis measured after 1 hr; assay type: physicochemical
# [6] = Tmax in ovariectomized nu/nu mouse at 10 mg/kg, ip measured upto 24 hrs by UHPLC-MS analysis; assay type: ADME, organism-based; settings: female, in vivo
# [7] = Drug concentration in ovariectomized nu/nu mouse plasma at 10 mg/kg, ip measured after 8 hrs by UHPLC-MS analysis; assay type: ADME, organism-based; settings: female
# [8] = Cmax in ovariectomized nu/nu mouse at 10 mg/kg, ip measured upto 24 hrs by UHPLC-MS analysis; assay type: ADME, organism-based; design: dose 10 mg/kg, route intraperitoneal; settings: female, in vivo
# [9] = Drug concentration in ovariectomized nu/nu mouse plasma at 10 mg/kg, ip measured after 3 hrs by UHPLC-MS analysis; assay type: ADME, organism-based; settings: female
# [10] = Drug concentration in ovariectomized nu/nu mouse plasma at 10 mg/kg, ip measured after 0.5 hrs by UHPLC-MS analysis; assay type: ADME, organism-based; settings: female
# [11] = system: MDA-MB-231; assay: Antiproliferative activity against human MDA-MB-231 cells assessed as reduction in cell viability incubated for 4 days by coulter counter method; assay type: functional, cell-based; settings: MDA-MB-231, 96 h; how it was run: as §1
# [12] = system: CWR22R; assay: Antiproliferative activity against human 22Rv1 cells assessed as reduction in cell viability incubated for 4 days by coulter counter method; assay type: functional, cell-based; settings: 22Rv1, 96 h; how it was run: as §1
# [13] = Stability of compound in cell culture medium assessed as compound hydrolysis measured after 0.5 hrs; assay type: physicochemical
# [14] = system: A549; assay: Antiproliferative activity against human A549 cells assessed as reduction in cell viability incubated for 4 days by coulter counter method; assay type: functional, cell-based; settings: A549, 96 h; how it was run: as §1
# [15] = system: PC-3; assay: Antiproliferative activity against human PC3 cells assessed as reduction in cell viability incubated for 4 days by coulter counter method; assay type: functional, cell-based; settings: PC-3, 96 h
# How it was run: (§2)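 Cells seeded at 50,000 per well in DMEM with 5% FBS, exposed to six concentrations of compound for 4 days; DMSO as vehicle control. Cell numbers counted on a Coulter counter; survival ratio = treated/vehicle cell count. IC50 taken from dose-response curves. Triplicate experiments, mean ± SD.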
# [16] = AUC in ovariectomized nu/nu mouse at 10 mg/kg, ip measured upto 24 hrs by UHPLC-MS analysis; assay type: ADME, organism-based; design: dose 10 mg/kg, time < 24 hr, route intraperitoneal; settings: female, in vivo
# [17] = Stability of compound in cell culture medium assessed as compound hydrolysis measured after 8 hrs; assay type: physicochemical
# [18] = system: SK-OV-3; assay: Antiproliferative activity against human SKOV3 cells assessed as reduction in cell viability incubated for 4 days by coulter counter method; assay type: functional, cell-based; settings: SK-OV-3, 96 h; how it was run: as §2
# [19] = Stability of compound in cell culture medium assessed as compound hydrolysis measured after 3 hrs; assay type: physicochemical
structure (smiles),measurement,setting,value
Oc1cccc(-c2nc(N3CCOCC3)c3oc4ncccc4c3n2)c1 [PI-103],half-life,[1],2 h
same,IC50,[2],160 nM
same,Drug degradation,[3],0.14 µM
same,concentration at 1 h,[4],1.4 ng/mL
same,Drug degradation,[5],0.08 µM
same,Tmax,[6],1 h
same,concentration at 8 h,[7],0.3 ng/mL
same,Cmax,[8],1.4 ng/mL
same,concentration at 3 h,[9],1 ng/mL
same,concentration at 0.5 h,[10],0.1 ng/mL
same,IC50,[11],140 nM
same,IC50,[12],100 nM
same,Drug degradation,[13],0.05 µM
same,IC50,[14],180 nM
same,IC50,[15],170 nM
same,AUC at 24 h,[16],9.7 ng·h/mL
same,Drug degradation,[17],0.12 µM
same,IC50,[18],110 nM
same,Drug degradation,[19],0.12 µM
